# Measured values of several laboratories.
# pIC50: −log10 of the molar value.
# Cell line: A549
# Effect on: cell growth or viability
SMILES,assay,setting,pIC50
CCCn1cnc2ccc(-c3ccc(NC(=O)CC4CC4)nc3)cc2c1=O,CCK-8,72 h,5.58
O=c1[nH]cc(F)c(=O)[nH]1,MTT,48 h,4.37
CCCCC(=O)Nc1ccc(-c2ccc3ncn(CCC)c(=O)c3c2)c(F)n1,CCK-8,72 h,< 5.00
O=C(Nc1ccc(Br)cc1)Nc1nc2cc(-c3ccc4ncn(Cc5ccccc5)c(=O)c4c3)ccc2s1,MTT,72 h,< 4.70
CCCC(=O)Nc1ccc(-c2ccc3ncn(Cc4ccccc4)c(=O)c3c2)cn1,CCK-8,72 h,< 5.00
COc1cc([C@@H]2c3cc4c(cc3[C@@H](O[C@@H]3O[C@@H]5CO[C@@H](C)O[C@H]5[C@H](O)[C@H]3O)[C@H]3COC(=O)[C@H]23)OCO4)cc(OC)c1O,MTT,48 h,4.84
COc1cccc2c1C(=O)c1c(O)c3c(c(O)c1C2=O)C[C@@](O)(C(=O)CO)C[C@@H]3O[C@H]1C[C@H](N)[C@H](O)[C@H](C)O1,MTT,,6.51
OC1CCN(c2ccc(/C=N/NC(=S)Nc3ccc(Cl)cc3)cc2)CC1,MTT,24 h,5.53
CCCn1cnc2ccc(-c3ccc(NC(=O)c4ccccc4)nc3)cc2c1=O,CCK-8,72 h,6.92
CC1=CC(=O)C(C(C)C)=CC1=O,SRB,48 h,4.95
CCCCn1cnc2ccc(-c3ccc(NC(=O)Nc4ccc(F)cc4)nc3)cc2c1=O,CCK-8,72 h,6.10
O=C(NCc1ccccc1)Nc1nc2cc(-c3ccc4ncn(Cc5ccccc5)c(=O)c4c3)ccc2s1,MTT,72 h,5.50
O=C(O)c1ccc(NCc2cccc(O)c2O)cc1,resazurin,72 h,4.04
COc1ccc(NC(=O)Nc2nc3cc(-c4ccc5ncn(Cc6ccccc6)c(=O)c5c4)ccc3s2)cc1,MTT,72 h,5.56
CC(C)[C@H](NC(=O)[C@H](Cc1c[nH]c2ccccc12)NC(=O)[C@H](Cc1c[nH]cn1)NC(=O)[C@H](CCCNC(=N)N)NC(=O)[C@H](CCCNC(=N)N)NC(=O)[C@H](Cc1c[nH]c2ccccc12)NC(=O)[C@H](Cc1c[nH]c2ccccc12)NC(=O)[C@H](Cc1c[nH]cn1)NC(=O)[C@H](Cc1c[nH]c2ccccc12)NC(=O)[C@H](CCCNC(=N)N)NC(=O)[C@@H](N)CCCCN)C(=O)N[C@H](C(=O)N[C@@H](Cc1c[nH]c2ccccc12)C(N)=O)C(C)C,MTT,24 h,3.97
COc1ccc(C=NNC(=O)c2cc(-c3ccccc3)n(-c3ccc(S(N)(=O)=O)cc3)n2)cc1OC,fluorescence,48 h,4.81
COc1cccc(CNc2ccc(C(=O)O)cc2)c1,resazurin,72 h,< 4.00
O=C(NO)Nc1nc2c(Cl)cc(Cl)cc2c(=O)n1-c1ccc(Cl)cc1,MTT,48 h,< 3.70
CC(C)[C@@H]1NC(=O)[C@@H](CCCNC(=N)N)NC(=O)[C@H](C)NC(=O)[C@@H](CCCN)NC(=O)[C@H](Cc2ccccc2)NC(=O)[C@@H](Cc2ccccc2)NC1=O,ATP luminescence,72 h,< 4.00
CCCCNC(=O)Nc1ccc(-c2ccc3ncn(CCCC)c(=O)c3c2)cn1,CCK-8,72 h,5.86
CC(=O)c1c(O)c2ccccc2oc1=O,MTT,48 h,4.54
O=C(Nc1ccc(-c2ccc3ncn(Cc4ccccc4)c(=O)c3c2)cn1)C1CCC1,CCK-8,72 h,< 5.00
COc1cccc2c1C(=O)c1c(O)c3c(c(O)c1C2=O)C[C@@](O)(C(=O)CO)C[C@@H]3O[C@H]1C[C@H](N)[C@H](O)[C@H](C)O1,,96 h,6.63
